Measured values published in ChEMBL document CHEMBL1128695, “Synthesis and antiviral activity of 8-aza analogs of chiral [2-(phosphonomethoxy) propyl]guanines” (J Med Chem, 1995).

Key:
[1] = tested on: MT4; experiment: Cytotoxic concentration required to reduce viability of mock-infected MT-4 cells (4 days); assay type: functional; settings: Homo sapiens, MT4, 96 h
Method in brief: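 Mock-infected MT-4 cells, 1×10^4/well, incubated with serial compound dilutions (DMSO stock 100 mg/mL diluted in RPMI/10% FCS) for 4 days at 37 °C, run alongside the antiviral test.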

[2] = Selectivity Index measured as the ratio of CC50 to that of EC50 (HIV-2) values.; assay type: functional
Method in brief: (§1)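 HIV-2 ROD (100 CCID50, MOI 0.01) infected 1×10^4 MT-4 cells per well in RPMI/10% FCS containing compound dilutions, made from a 100 mg/mL DMSO stock. After 8 days at 37 °C, MTT read viability. […] The CC50 comes from parallel mock-infected MT-4 cultures by MTT over 4 days. The index is the CC50/EC50 ratio.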

[3] = tested on: MT4; experiment: Protection of MT-4 cells against the cytopathic effect of HIV-2 (8 days); assay type: functional, cell-based; settings: Homo sapiens, MT4, 192 h
Method in brief: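 MT-4 cells (1×10^4/well, RPMI/10% FCS) with compound dilutions, infected with HIV-2 ROD at 100 CCID50 (MOI 0.01). Stock from persistently infected CEM supernatant.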

[4] = tested on: MT4; experiment: Protection of MT-4 cells against the cytopathic effect of HIV-1 (4 days); assay type: functional, cell-based; settings: Homo sapiens, MT4, 96 h
Method in brief: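 MT-4 cells (1×10^4/well, RPMI/10% FCS) with compound dilutions, infected with HIV-1 IIIB at 100 CCID50 (MOI 0.01). Stock from persistently infected H9/IIIB supernatant, titrated in C8166 by syncytia scoring.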

[5] = Selectivity Index measured as the ratio of CC50 to that of EC50 (HIV-1) values.; assay type: functional
Method in brief: (§2)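 HIV-1 IIIB (100 CCID50, MOI 0.01) was added to 1×10^4 MT-4 cells per well in RPMI/10% FCS with serial compound dilutions, made from a 100 mg/mL DMSO stock. After 4 days at 37 °C, viable cells were counted by MTT. […] SI = CC50/EC50.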

[6] = Selectivity Index measured as the ratio of CC50 to that of EC50(HIV-2) values.; assay type: functional; method in brief: as §1
[7] = Selectivity Index measured as the ratio of CC50 to that of EC50(HIV-1) values.; assay type: functional; method in brief: as §2

SMILES	CC50 [1]	Selectivity index [2]	EC50 [3]	EC50 [4]	Selectivity index [5]	Selectivity index [6]	Selectivity index [7]
Cc1cn([C@H]2C[C@H](N=[N+]=[N-])[C@@H](CO)O2)c(=O)[nH]c1=O [ZIDOVUDINE]	> 20 µM						
C[C@@H](Cn1cnc2c(O)nc(N)nc21)OCP(=O)(O)O	> 400 µM	> 89	4.5 µM	4.5 µM	> 89		
Nc1nc2c(ncn2CCOCP(=O)(O)O)c(=O)[nH]1 [GS-438]	2.4 µM	12	0.2 µM	0.19 µM	12.6		
C[C@@H](Cn1nnc2c(O)nc(N)nc21)OCP(=O)(O)O	> 400 µM	> 32	12.5 µM	12 µM	> 33		
C[C@H](Cn1nnc2c(O)nc(N)nc21)OCP(=O)(O)O	> 400 µM	2	200 µM	93 µM	> 4.3		
C[C@H](Cn1nc2nc(N)nc(O)c2n1)OCP(=O)(O)O	> 400 µM		> 400 µM	> 400 µM			
C[C@@H](Cn1nc2nc(N)nc(O)c2n1)OCP(=O)(O)O	> 400 µM		73 µM	53 µM		> 5.5	> 7.5
C[C@H](Cn1cnc2c(O)nc(N)nc21)OCP(=O)(O)O	> 48 µM	1.6	30 µM	19 µM	2.5		
